The values that follow come from ChEMBL document CHEMBL1149277, “Antiestrogen binding site and estrogen receptor mediate uptake and distribution of 4-hydroxytamoxifen-targeted doxorubicin-formaldehyde conjugate in breast cancer cells” (J Med Chem, 2004).

Each structure is given as a SMILES string.

A short description of data set [1]: Growth inhibition of ER expressing Rtx6 cells after 4 hrs. The class given is functional. The conditions noted are these: Homo sapiens.
Data set [2] has as its system MCF7. Description: Drug uptake in ER expressing MCF7 cells. Format: ADME, cell-based. The conditions noted are these: human. A digest of the protocol: (§1)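 Cells adhered overnight at 450000 per well, then were exposed to 0.5 µM drug for 1 h (uptake also at 20 and 40 min). They were trypsinized, washed cold, and held on ice in serum-free, phenol red-free RPMI. Flow cytometry: excitation 488 nm, emission 570–600 nm, 10000 cells, mean fluorescence minus drug-free background. Settings were fixed per cell line.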

The nature of data set [3]: Drug uptake in MCF7/Adr cells at 500 nM. Format: ADME, cell-based. The conditions noted are these: human, nci/adr-res, 0.5 µM. A digest of the protocol: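 MCF-7/Adr cells in log phase (RPMI 1640, 10% FBS), plated 450000 cells/well and adhered overnight; exposed to 0.5 μM drug (from 100× DMSO/1% AcOH stock) for 20, 40, 60 min. Cells were trypsinized, quenched and resuspended in cold serum-free, phenol red free RPMI, then held on ice. Flow cytometry: ex 488 nm, em 570–600 nm, 10000 cells; mean fluorescence minus drug-free background.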

The test system of data set [4] is MCF7. Description: Drug uptake in MCF7 cells at 500 nM for 1 hr relative to MDA-MB-435 cells. The class given is ADME, cell-based. The conditions noted are these: human, mcf7, 1 h, 0.5 µM. In a few lines: as §1
In data set [5] the target is T1, Anti-estrogen binding site (AEBS) (Homo sapiens) (UniProt Q15125+Q9UBM7). Kind of data set: Displacement of 0.05 nM [3H]tamoxifen from AEBS in MCF7 cell lysate relative to E/Z-4-hydroxytamoxifen. The class given is cell-free. In a few lines: (§2)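 AEBS source: MCF-7 cell lysate (sonicated, 12000g supernatant, diluted to 2.0 mg/mL protein, pH 7.4 lysis buffer with molybdate and protease inhibitors). [3H]tamoxifen at 5, 0.5 or 0.05 nM, with 1000 nM estradiol to saturate ER, plus cold competitor; 18 h at 4 °C. Dextran-coated charcoal strip, scintillation counting. Binding expressed relative to E/Z-4-OHT from reduction of bound tritium; competitors in duplicate.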

The target of data set [6] is T1, Anti-estrogen binding site (AEBS) (Homo sapiens). Description: Displacement of 0.5 nM [3H]tamoxifen from AEBS in MCF7 cell lysate relative to E/Z-4-hydroxytamoxifen. The class given is cell-free. A digest of the protocol: as §2
For data set [7] the target is unchanged. Kind of data set: Displacement of 5 nM [3H]tamoxifen from AEBS in MCF7 cell lysate relative to E/Z-4-hydroxytamoxifen. The class given is cell-free. A digest of the protocol: as §2
The target is the same in data set [8]. Description: Binding affinity at AEBS. Format: protein-complex assay. In a few lines: as §2
Data set [9] in a line: Drug uptake in ER expressing Rtx6 cells at 500 nM. Format: ADME, cell-based. The conditions noted are these: human, 0.5 µM. In a few lines:
as §1

Data set [10] relates to MDA-MB-231 (Homo sapiens). Description: Drug uptake in MDA-MB-231 cells at 500 nM for 1 hr relative to MDA-MB-435 cells. As to conditions: mda-mb-231, 1 h, 0.5 µM; call rule not given here.
For data set [11], the system named is MDA-MB-435. Description: Decrease in doxorubicin uptake in MDA-MB-435 cells at 10 uM after 1 hr relative to DOX-TEG-TAM. More on the design: scale not given: the % may be the effect or the level left. As to conditions: human, mda-mb-435, 1 h. Format: ADME, cell-based. A digest of the protocol:
(§3)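 Competition read by flow cytometry. MDA-MB-435 cells adhered overnight, then given 0.5 µM anthracycline for 1 h with or without tamoxifen at various concentrations (up to 10 µM). Cells trypsinized and kept cold in serum-free, phenol red-free RPMI. Excitation 488 nm, emission 570–600 nm, 10000 cells. Mean fluorescence with drug-free background subtracted.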

Data set [12] relates to MDA-MB-435. Kind of data set: Decrease in DOX-TEG-TAM uptake in MDA-MB-435 cells after 1 hr. The class given is ADME, cell-based. As to conditions: human, mda-mb-435, 1 h. In a few lines: as §3
Data set [13] has as its system MDA-MB-435. Kind of data set: Decrease DOX-TEG-TAM uptake in MDA-MB-435 cells at 10 uM after 1 hr relative to control. Format: ADME, cell-based. More on the design: scale not given: the % may be the effect or the level left. As to conditions: human, mda-mb-435, 1 h. In a few lines:
as §3

In data set [14] the test system is MDA-MB-435. Description: Decrease doxorubicin-saliform uptake in MDA-MB-435 cells at 10 uM after 1 hr relative to DOX-TEG-TAM. Format: ADME, cell-based. More on the design: scale not given: the % may be the effect or the level left. The conditions noted are these: human, mda-mb-435, 1 h. A digest of the protocol:
as §3

The nature of data set [15]: Inhibition of DOX-TEG-TAM uptake in ER expressing Rtx6 cells. The conditions noted are these: human. The class given is cell-based. A digest of the protocol: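 Rtx-6 cells in tamoxifen-free medium got 0.5 µM conjugate for 1 h with or without estradiol at various concentrations. Flow cytometry of anthracycline fluorescence: excitation 488 nm, emission 570–600 nm, 10000 cells. Mean fluorescence minus drug-free background.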

For data set [16], the system named is MDA-MB-435. Description: Inhibition of DOX-TEG-TAM uptake in MDA-MB-435 cells. The class given is cell-based. As to conditions: human. In a few lines:
as §3

As a reminder, the IC50 is the concentration that inhibits the measured activity by half. As to `COc1cccc2c1C(=O)c1c(O)c3c(c(O)c1C2=O)C[C@@](O)(C(=O)CO)C[C@@H]3O[C@H]1C[C@H](NCNC(=O)c2ccccc2O)[C@H](O)[C@H](C)O1`, the 50% inhibitory concentration (IC50) in [1] amounted to 61 nM. Moreover, the “Relative Fluorescent Unit” value is listed as 16 in the data set on MCF7 [2] and 1 in data set [3].
`CC/C(=C(/c1ccc(O)cc1)c1ccc(OCCN(C)CCOCCOCCO/N=C/c2ccc(O)c(C(=O)NCN[C@H]3C[C@H](O[C@H]4C[C@](O)(C(=O)CO)Cc5c(O)c6c(c(O)c54)C(=O)c4c(OC)cccc4C6=O)O[C@@H](C)[C@H]3O)c2)cc1)c1ccccc1`: the IC50 in data set [1] amounted to 67 nM. The “Relative Fluorescent Unit” value in the data set with MCF7 [2] was 25; in [9], 14. The Drug uptake (in the data set on MCF7 [4]; in data set [10]) was 25% each time. Moreover, the Activity was found to be 70% in [5], 72% in data set [6], 48% in data set [7] and 60% in data set [8].
In the case of `CC/C(=C(\c1ccccc1)c1ccc(OCCN(C)C)cc1)c1ccccc1` [TAMOXIFEN], the Activity is 8% with MDA-MB-435 [11], “Dose-dependent effect” in the data set with MDA-MB-435 [12], 47% in the data set on MDA-MB-435 [13] and 6% in the data set with MDA-MB-435 [14].
On to `C[C@]12CC[C@@H]3c4ccc(O)cc4CC[C@H]3[C@@H]1CC[C@@H]2O` [ESTRADIOL], for which the values for the Activity result (in data set [15]; in the data set on MDA-MB-435 [16]) were “Dose-dependent effect” and “Not Active”, respectively.
